Source: ChEMBL document CHEMBL4828738, “Design, synthesis and evaluation of novel 5-phenylthiophene derivatives as potent fungicidal of Candida albicans and antifungal reagents of fluconazole-resistant fungi” (Eur J Med Chem, 2021)
In brackets after ≈: the same amount, converted by molar mass.

Key:
Candida albicans [1] = assay: Fungicidal activity against Candida albicans ATCC SC5314 assessed as inhibition of visible fungal growth measured after 48 hrs; format: functional
Candida albicans [2] = assay: Anti-biofilm activity in Candida albicans CPCC400616 assessed as inhibition of biofilm formation incubated for 24 hrs by XTT assay; format: functional
Summary of the method: (§1)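 C. albicans CPCC400616 suspension placed in wells at 37 °C. Non-adherent cells and medium were removed at 3, 6, 18 or 24 h and wells washed with PBS. Compounds were added at a range of concentrations in fresh RPMI 1640 and incubated a further 24 h at 37 °C. Biofilm metabolic activity was read by XTT reduction.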

Candida albicans [3] = assay: Anti-biofilm activity in Candida albicans CPCC400616 assessed as inhibition of biofilm formation incubated for 18 hrs by XTT assay; format: functional; summary of the method: as §1
Candida albicans [4] = assay: Anti-biofilm activity in Candida albicans CPCC400616 assessed as inhibition of biofilm formation incubated for 6 hrs by XTT assay; format: functional; summary of the method: as §1
Candida albicans [5] = assay: Anti-biofilm activity in Candida albicans CPCC400616 assessed as inhibition of biofilm formation incubated for 3 hrs by XTT assay; format: functional; summary of the method: as §1
Candida albicans [6] = assay: Antifungal activity against Candida albicans ATCC SC5314 assessed as fungal growth inhibition by CLSI protocol based method; format: functional
Candida albicans [7] = assay: Antifungal activity against Candida albicans CPCC400616 assessed as fungal growth inhibition by CLSI protocol based method; format: functional
Candida tropicalis = assay: Antifungal activity against Candida tropicalis CGMCC 2.3739 assessed as fungal growth inhibition by CLSI protocol based method; format: functional
Cryptococcus neoformans = assay: Antifungal activity against Cryptococcus neoformans CGMCC2.3161 assessed as fungal growth inhibition by CLSI protocol based method; format: functional
Candida parapsilosis = assay: Antifungal activity against Candida parapsilosis GIM2.190 assessed as fungal growth inhibition by CLSI protocol based method; format: functional; conditions: Lodderomyces parapsilosis
Nakaseomyces glabratus = assay: Antifungal activity against Candida glabrata assessed as fungal growth inhibition by CLSI protocol based method; format: functional
Pichia kudriavzevii = assay: Antifungal activity against Candida krusei GIM2.1 assessed as fungal growth inhibition by CLSI protocol based method; format: functional
THLE-2 = assay: Cytotoxicity against human THLE-2 cells assessed as reduction in cell viability measured after 96 hrs by MTT assay; format: ADME, cell-based; conditions: THLE-2, 96 h
A549 = assay: Cytotoxicity against human A549 cells assessed as reduction in cell viability measured after 96 hrs by MTT assay; format: ADME, cell-based; conditions: A549, 96 h
MCF7 = assay: Cytotoxicity against human MCF7 cells assessed as reduction in cell viability measured after 96 hrs by MTT assay; format: ADME, cell-based; conditions: MCF7, 96 h
[8] = Metabolic stability in human plasma assessed as parent compound remaining after 60 mins by LC-MS/MS analysis; format: ADME, cell-free; conditions: read-out: Stability
[9] = Metabolic stability in human plasma assessed as parent compound remaining after 120 mins by LC-MS/MS analysis; format: ADME, cell-free; conditions: read-out: Stability
[10] = Metabolic stability in human plasma assessed as half life after 60 mins by LC-MS/MS analysis; format: ADME, cell-free
Candida albicans [11] = assay: Antifungal activity against fluconazole-resistant Candida albicans 901 assessed as fungal growth inhibition by CLSI protocol based method
Candida albicans [12] = assay: Antifungal activity against fluconazole-resistant Candida albicans 904 assessed as fungal growth inhibition by CLSI protocol based method
Candida albicans [13] = assay: Antifungal activity against fluconazole-resistant Candida albicans 632 assessed as fungal growth inhibition by CLSI protocol based method
Candida albicans [14] = assay: Antifungal activity against fluconazole-resistant Candida albicans 100 assessed as fungal growth inhibition by CLSI protocol based method
Candida albicans [15] = assay: Antifungal activity against fluconazole-resistant Candida albicans 103 assessed as fungal growth inhibition by CLSI protocol based method
Candida albicans [16] = assay: Antifungal activity against fluconazole-resistant Candida albicans 311 assessed as fungal growth inhibition by CLSI protocol based method
[17] = molecular target: T1, Lanosterol 14-alpha demethylase (Candida albicans (strain SC5314 / ATCC MYA-2876) (Yeast), UniProt P10613); assay: Inhibition of CYP51 in Candida albicans assessed as lanosterol level at 0.25 ug/ml measured after 18 hrs by GC-MS analysis relative to control; parameters: scale not given: the % may be the effect or the level left; conditions: at 0.25 µg/mL
[18] = molecular target: T1, Lanosterol 14-alpha demethylase; assay: Inhibition of CYP51 in Candida albicans assessed as ergosterol level at 0.25 ug/ml after 18 hrs by GC-MS analysis (reference value: 96.93 %); parameters: scale not given: the % may be the effect or the level left; conditions: at 0.25 µg/mL
[19] = molecular target: T1, Lanosterol 14-alpha demethylase; assay: Inhibition of CYP51 in Candida albicans assessed as Eburicol level at 0.25 ug/ml measured after 18 hrs by GC-MS analysis relative to control; parameters: scale not given: the % may be the effect or the level left; conditions: at 0.25 µg/mL
[20] = molecular target: T1, Lanosterol 14-alpha demethylase; assay: Inhibition of CYP51 in Candida albicans assessed as 14alpha-methylfecosterol level at 0.25 ug/ml measured after 18 hrs by GC-MS analysis relative to control; parameters: scale not given: the % may be the effect or the level left; conditions: at 0.25 µg/mL
[21] = molecular target: T1, Lanosterol 14-alpha demethylase; assay: Inhibition of CYP51 in Candida albicans assessed as other sterols level at 0.25 ug/ml measured after 18 hrs by GC-MS analysis relative to control; parameters: scale not given: the % may be the effect or the level left; conditions: at 0.25 µg/mL

T1 sequence (P10613 whole entry): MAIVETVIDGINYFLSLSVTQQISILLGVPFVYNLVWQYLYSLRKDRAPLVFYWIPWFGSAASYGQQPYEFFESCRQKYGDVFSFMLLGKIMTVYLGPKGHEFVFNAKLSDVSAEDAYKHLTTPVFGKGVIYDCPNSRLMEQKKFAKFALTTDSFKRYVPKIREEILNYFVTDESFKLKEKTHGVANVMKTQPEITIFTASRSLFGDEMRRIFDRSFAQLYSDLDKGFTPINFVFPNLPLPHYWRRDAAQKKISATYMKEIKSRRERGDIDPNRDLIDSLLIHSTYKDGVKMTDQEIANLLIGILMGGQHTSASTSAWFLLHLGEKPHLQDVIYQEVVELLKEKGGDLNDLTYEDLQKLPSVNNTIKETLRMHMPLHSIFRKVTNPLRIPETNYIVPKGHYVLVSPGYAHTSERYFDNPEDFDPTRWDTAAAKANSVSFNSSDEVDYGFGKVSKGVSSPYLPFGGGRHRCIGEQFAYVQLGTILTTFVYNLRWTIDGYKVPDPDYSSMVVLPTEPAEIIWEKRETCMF

SMILES | MFC (Candida albicans [1]) [µg/mL] | MBIC50 (Candida albicans [2]) [µg/mL] | MBIC50 (Candida albicans [3]) [µg/mL] | MBIC50 (Candida albicans [4]) [µg/mL] | MBIC50 (Candida albicans [5]) [µg/mL] | MIC (Candida albicans [6]) [µg/mL] | MIC (Candida albicans [7]) [µg/mL] | MIC (Candida tropicalis) [µg/mL] | MIC (Cryptococcus neoformans) [µg/mL] | MIC (Candida parapsilosis) [µg/mL] | MIC (Nakaseomyces glabratus) [µg/mL] | MIC (Pichia kudriavzevii) [µg/mL] | IC50 (THLE-2) [µM] | IC50 (A549) [µM] | IC50 (MCF7) [µM] | MIC (Candida albicans [11]) [µg/mL] | MIC (Candida albicans [12]) [µg/mL] | MIC (Candida albicans [13]) [µg/mL] | MIC (Candida albicans [14]) [µg/mL] | MIC (Candida albicans [15]) [µg/mL] | other results
C[C@@H](c1ncncc1F)[C@](O)(Cn1cncn1)c1ccc(F)cc1F [VORICONAZOLE] | 8 (≈ 22.9 µM) | >64 | >64 | 32 | 16 | 0.06 (≈ 0.172 µM) | 0.125 (≈ 0.358 µM) | 0.06 (≈ 0.172 µM) | 0.06 (≈ 0.172 µM) | 0.06 (≈ 0.172 µM) | 0.125 (≈ 0.358 µM) | 0.125 (≈ 0.358 µM) | > 30 | > 30 | > 30 |  |  |  |  |  | 
O=C(NC(Cn1ccnc1)C(=O)c1cccc(F)c1)c1ccc(-c2ccc(Cl)cc2)s1 (stereo not given) | 25 (≈ 55.1 µM) | >64 | >64 | 16 | 2 | 0.06 (≈ 0.132 µM) | 0.125 (≈ 0.275 µM) | 0.125 (≈ 0.275 µM) | 0.25 (≈ 0.551 µM) | 0.5 (≈ 1.1 µM) | 1 (≈ 2.2 µM) | 0.25 (≈ 0.551 µM) | 4.81 | 26.5 | > 30 | 2 (≈ 4.41 µM) | 2 (≈ 4.41 µM) | 0.5 (≈ 1.1 µM) | 2 (≈ 4.41 µM) | 2 (≈ 4.41 µM) | remaining at 1 h [8]: 73.4%; remaining at 2 h [9]: 47.1%; half-life [10]: 1.85 h; MIC (Candida albicans [16]): 1 µg/mL (≈ 2.2 µM)
OC(Cn1cncn1)(Cn1cncn1)c1ccc(F)cc1F [FLUCONAZOLE] | > 64 | >64 | >64 | >64 | 32 | 0.5 (≈ 1.63 µM) | 1 (≈ 3.27 µM) | 0.5 (≈ 1.63 µM) | 4 (≈ 13.1 µM) | 2 (≈ 6.53 µM) | 4 (≈ 13.1 µM) | 8 (≈ 26.1 µM) | > 30 | > 30 | > 30 | > 64 | > 64 | > 64 | > 64 | > 64 | Activity [17]: 34.42%; Activity [18]: 3.15%; Activity [19]: 29.02%; Activity [20]: 22.35%; Activity [21]: 4.21%; MIC (Candida albicans [16]): > 64 µg/mL
